# From ChEMBL document CHEMBL2331304, “N1,N3-disubstituted uracils as nonnucleoside inhibitors of HIV-1 reverse transcriptase” (Bioorg Med Chem, 2013)
# Active and inactive are the calls of the source. The rule behind the calls is not given here.
# What was measured:
# [1] = target: Human immunodeficiency virus type 1 reverse transcriptase (Human immunodeficiency virus 1, UniProt Q72547, K103N); assay: Inhibition of HIV1 reverse transcriptase p66/p51 K103N mutant after 30 mins by liquid scintillation counting
# [2] = target: Human immunodeficiency virus type 1 reverse transcriptase (Human immunodeficiency virus 1, UniProt Q72547, L100I); assay: Inhibition of HIV1 reverse transcriptase p66/p51 L100I mutant after 30 mins by liquid scintillation counting
# [3] = target: Human immunodeficiency virus type 1 reverse transcriptase (Human immunodeficiency virus 1, UniProt Q72547); assay: Non-competitive inhibition of wild type HIV1 reverse transcriptase p66/p51 after 30 mins by liquid scintillation counting
# [4] = Selectivity index, ratio of CC50 for human MT4 cells to EC50 for HIV1 3B infected in human MT4 cells; format: toxicity, cell-based; conditions: MT4 cells (uninfected for CC50; HIV-1 3B infected for EC50)
# [5] = tested on: MT4; assay: Cytotoxicity against human MT4 cells after 4 days by MTT assay; format: cell-based; conditions: mt4, 96 h
# [6] = tested on: Human immunodeficiency virus 1; assay: Antiviral activity against HIV1 3B infected in human MT4 cells assessed as inhibition of virus-induced cytopathic effect after 4 days by MTT assay; format: functional, organism-based; conditions: Human immunodeficiency virus 1, 3B, MT4, 96 h
# Procedure, shortened: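 HIV-1 in MT-4 cells at 1 × 10^5 cells/ml, infected at MOI 0.02 (virus stock titrated as CCID50), then plated immediately onto varying compound concentrations. After 4 days at 37 °C, viable cells counted by MTT.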
# [7] = tested on: Human alphaherpesvirus 3; assay: Antiviral activity against Varicella zoster virus; format: functional, organism-based
# Procedure, shortened: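 VZV strain Oka and the TK− strain 07-1 were inoculated at 20 PFU onto confluent cell monolayers in the presence of varying compound concentrations. Plaque formation was recorded once complete in untreated infected controls.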
# [8] = tested on: Punta Toro virus; assay: Antiviral activity against Punta Toro virus; format: functional, organism-based
# [9] = tested on: Sindbis virus; assay: Antiviral activity against Sindbis virus; format: functional, organism-based
# [10] = tested on: Mammalian orthoreovirus 1; assay: Antiviral activity against Reovirus 1; format: functional, organism-based
# [11] = tested on: Human respirovirus 3; assay: Antiviral activity against Parainfluenza virus 3; format: functional, organism-based
# [12] = tested on: Influenza B virus; assay: Antiviral activity against influenza B virus; format: functional, organism-based
# [13] = tested on: Influenza A virus; assay: Antiviral activity against Influenza A virus H3N2; format: functional, organism-based
# [14] = tested on: Influenza A virus; assay: Antiviral activity against Influenza A virus H1N1; format: functional, organism-based
# [15] = tested on: Respiratory syncytial virus; assay: Antiviral activity against Respiratory syncytial virus; format: functional, organism-based
# [16] = tested on: Coxsackievirus B4; assay: Antiviral activity against Coxsackievirus B4; format: functional, organism-based
# [17] = tested on: Vesicular stomatitis virus; assay: Antiviral activity against Vesicular stomatitis virus; format: functional, organism-based
# [18] = tested on: Vaccinia virus; assay: Antiviral activity against Vaccinia virus; format: functional, organism-based; conditions: Orthopoxvirus vaccinia
# [19] = tested on: Human alphaherpesvirus 2; assay: Antiviral activity against Human herpesvirus 2; format: functional, organism-based
# Procedure, shortened: (§1)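 Confluent HEL, Vero, HeLa or MDCK monolayers (cell type per virus not specified) were inoculated with 100 CCID50 of virus, with a range of compound concentrations. Strains were HSV-1 KOS and TK− ACV-resistant KOS, HSV-2 Lyons and G, and HCMV AD-169 and Davis. Cytopathicity or plaques were scored once complete in untreated infected controls.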
# [20] = tested on: Human alphaherpesvirus 1; assay: Antiviral activity against Human herpesvirus 1; format: functional, organism-based; procedure, shortened: as §1
# [21] = tested on: Feline coronavirus; assay: Antiviral activity against Feline coronavirus; format: functional, organism-based
# [22] = target: Human immunodeficiency virus type 1 reverse transcriptase (Human immunodeficiency virus 1, UniProt Q72547, K103N/Y181C); assay: Inhibition of HIV1 reverse transcriptase p66/p51 K103N/Y181C mutant after 30 mins by liquid scintillation counting
# [23] = Inhibition of HIV1 reverse transcriptase p66/p51 G190A mutant after 30 mins by liquid scintillation counting; design: species or system Human immunodeficiency virus 1
# [24] = target: Human immunodeficiency virus type 1 reverse transcriptase (Human immunodeficiency virus 1, UniProt Q72547, Y181C); assay: Inhibition of HIV1 reverse transcriptase p66/p51 Y181C mutant after 30 mins by liquid scintillation counting
# [25] = target: Human immunodeficiency virus type 1 reverse transcriptase (Human immunodeficiency virus 1, UniProt Q72547, V106A); assay: Inhibition of HIV1 reverse transcriptase p66/p51 V106A mutant after 30 mins by liquid scintillation counting
# [26] = tested on: Human betaherpesvirus 5; assay: Antiviral activity against HCMV Davis; format: functional, organism-based; conditions: Human betaherpesvirus 5, Davis; procedure, shortened: as §1
# [27] = tested on: Human betaherpesvirus 5; assay: Antiviral activity against HCMV AD169; format: functional, organism-based; conditions: Human betaherpesvirus 5, AD169; procedure, shortened: as §1
SMILES,Ki [1] [µM],Ki [3] [µM],selectivity ratio [4],CC50 [5] [µM],EC50 [6] [µM],Activity [7],Activity [8],Activity [9],Activity [10],Activity [11],Activity [12],Activity [13],Activity [14],Activity [15],Activity [16],Activity [17],Activity [18],Activity [19],Activity [20],Activity [21],further results
O=c1ccn(C/C=C/c2ccccc2)c(=O)n1Cc1cc(Br)cc(Br)c1,9.4,0.31,134,231,1.72,inactive,inactive,inactive,inactive,inactive,inactive,inactive,inactive,inactive,inactive,inactive,inactive,inactive,inactive,inactive,Ki [2]: 0.36 µM; Ki [22]: > 100 µM; Ki [23]: 0.3 µM; Ki [24]: 25 µM; Ki [25]: 4.2 µM
Cc1ccc(OCCn2ccc(=O)n(Cc3cc(C)cc(C)c3)c2=O)cc1,> 26,0.26,> 1270,> 343,0.27,inactive,inactive,inactive,inactive,inactive,inactive,inactive,inactive,inactive,inactive,inactive,inactive,inactive,inactive,inactive,Ki [2]: 0.13 µM; Ki [22]: > 26 µM; Ki [23]: 0.36 µM; Ki [24]: 169 µM; Ki [25]: 7.5 µM
O=c1ccn(C/C=C/c2ccccc2)c(=O)n1Cc1cc(Cl)cc(Cl)c1,15.5,0.67,24,49,1.99,inactive,inactive,inactive,inactive,inactive,inactive,inactive,inactive,inactive,inactive,inactive,inactive,inactive,inactive,inactive,Ki [2]: 0.92 µM; IC50 [26]: 12 µM; IC50 [27]: 9.4 µM; Ki [22]: > 100 µM; Ki [23]: 0.55 µM; Ki [24]: 43 µM; Ki [25]: 11 µM
Cc1cc(Br)cc(Cn2c(=O)ccn(C/C=C/c3ccccc3)c2=O)c1,6.9,0.31,73,100,1.36,inactive,inactive,inactive,inactive,inactive,inactive,inactive,inactive,inactive,inactive,inactive,inactive,inactive,inactive,inactive,Ki [2]: 0.24 µM; IC50 [26]: ≥ 20 µM; IC50 [27]: 16 µM; Ki [22]: 85 µM; Ki [23]: 0.18 µM; Ki [24]: 20 µM; Ki [25]: 2.3 µM
Cc1cc(C)cc(Cn2c(=O)ccn(C/C=C/c3ccccc3)c2=O)c1,12,0.55,202,257,1.27,inactive,inactive,inactive,inactive,inactive,inactive,inactive,inactive,inactive,inactive,inactive,inactive,inactive,inactive,inactive,Ki [2]: 0.76 µM; Ki [22]: > 100 µM; Ki [23]: 0.4 µM; Ki [24]: 75 µM; Ki [25]: 2.9 µM
O=c1ccn(C/C=C/c2ccccc2)c(=O)n1Cc1cccc2ccccc12,–,6.6,22,293,13,inactive,inactive,inactive,inactive,inactive,inactive,inactive,inactive,inactive,inactive,inactive,inactive,inactive,inactive,inactive,IC50 [26]: 6.4 µM; IC50 [27]: 14 µM
